# Calls of active or inactive are those of the source. The calls are words filed in the database; no cut-off is given here.
# Assays:
# Cavia porcellus [1] = species: Cavia porcellus; assay: In vitro bronchodilator activity in isolated guinea pig tracheal spiral preparation; format: functional; settings: Trachea
# How it was run: (§1)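 Guinea pig tracheal spiral held under 1.0 g tension, equilibrated 90–120 min to maximal spontaneous tonus. One drug concentration per spiral, ≥3 trials per concentration. Relaxation was expressed as % of that produced by papaverine (10 µg/mL) in the same tissue. Concentrations are bath values in µg/mL; the 50%-relaxation concentration was obtained by regression.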
# Rattus norvegicus [2] = assay: In vivo bronchodilator activity in methacholine (intravenous) induced bronchospasm in male Harlan-Sprague-Dawley rats when administered intraduodenally; format: functional
# Rattus norvegicus [3] = assay: Antiallergic activity was evaluated by inhibition of allergen-induced bronchospasm in male Harlan-Wistar rats when administered intraduodenally 15 min prior to antigen challenge; format: functional; settings: intraduodenal
# Rattus norvegicus [4] = assay: Antiallergic activity was evaluated by passive cutaneous anaphylaxis test in egg albumin sensitized male Harlan-Sprague-Dawley rats when administered perorally; format: functional; settings: po
# How it was run: (§2)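 Donor rats got egg albumin im (1 mg/rat) plus killed B. pertussis vaccine ip (2 × 10¹⁰ organisms/rat) and were bled 10–12 days later for IgE-rich antiserum. Recipient rats (100–150 g) were sensitized intradermally with 0.1 mL of 1:2.5 and 1:10 antiserum dilutions.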
# Rattus norvegicus [5] = assay: In vivo bronchodilator activity in methacholine (intravenous) induced bronchospasm in male Harlan-Sprague-Dawley rats when administered intraduodenally; statistically significant inhibition of < 50% at thr stated dose; format: functional
# Rattus norvegicus [6] = assay: Antiallergic activity by passive cutaneous anaphylaxis test in ovalbumin sensitized male Harlan-Sprague-Dawley rats by oral dose; format: functional; how it was run: as §2
# Rattus norvegicus [7] = assay: Antiallergic activity by passive cutaneous anaphylaxis test in rats by intravenous administration; format: functional; how it was run: as §2
# Rattus norvegicus [8] = species: Rattus norvegicus; assay: Antiallergic activity in in vitro antigen-induced histamine release from isolated mast cells; format: functional, cell-based
# How it was run: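 Peritoneal lavage cells from male Harlan-Sprague-Dawley rats (200–300 g), collected in HBSS with 0.1% human albumin and 5 mM phosphate. Cells were sensitized 2 h at 37 °C in rat antiserum with heparin, then challenged with EA; drug was added together with antigen at several concentrations, 4 trials each. After 10 min, histamine was measured fluorimetrically and % inhibition calculated vs drug-free release.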
# Rattus norvegicus [9] = assay: Antiallergic activity by passive cutaneous anaphylaxis test in rats by intraduodenal administration; format: functional
# How it was run: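 Recipient male Harlan-Sprague-Dawley or Wistar rats (100–150 g) received 0.1 mL intradermal antiserum at 1:2.5 and 1:10. Donor antiserum came from rats given egg albumin 1 mg im plus killed B. pertussis 2 × 10¹⁰ ip, bled 10–12 days later. After 48 h, drug went intraduodenally under anesthesia, then iv egg albumin 25 mg/kg with Evans blue 25 mg/kg. Read-out was spot-diameter inhibition versus controls, ≥5 rats/dose; ED50 was estimated.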
# Rattus norvegicus [10] = species: Rattus norvegicus; assay: Antiallergic activity by passive cutaneous anaphylaxis test in vitro in rats; format: functional
# How it was run: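 Peritoneal mast cells were lavaged from male Harlan-Sprague-Dawley rats (200–300 g) with HBSS containing 0.1% albumin and 5 mM phosphate. Cells were sensitized with IgE antiserum plus heparin for 2 h at 37 °C, then challenged with egg albumin, drug added simultaneously. After 10 min, histamine was measured fluorimetrically; inhibition versus no-drug release, four trials per concentration.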
# Rattus norvegicus [11] = assay: Percent inhibition of PCA reaction at 33 mg/kg oral dose after 24 hr r; format: functional
# Cavia porcellus [12] = species: Cavia porcellus; assay: Evaluation of in vitro bronchodilator activity in isolated guinea pig tracheal spiral preparation; format: functional; settings: Trachea; how it was run: as §1
# Rattus norvegicus [13] = assay: In vivo bronchodilator effect on (intravenous) methacholine-induced bronchospasm in male Harlan-Sprague-Dawley rats at 10 mg/kg intraduodenal dose (inactive); format: functional, organism-based; set-up: dose 10 mg/kg
# [14] = Inhibition of rat lung cGMP-Phosphodiesterase
# Rattus norvegicus [15] = assay: Percent inhibition of PCA reaction in anesthetized rats at 47.6 mg/kg oral administration for 24 hr r; format: functional
# How it was run: (§3)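 Passive cutaneous anaphylaxis in anesthetized rats. Passive sensitization used intradermal IgE antiserum (1:2.5 and 1:10), with a 48-h latent period. Intraduodenal or oral dose is expressed as free-acid equivalent of the salt given. Rats were challenged at 15 min, 3, 6 or 24 h with iv egg albumin 25 mg/kg plus Evans blue 25 mg/kg. Inhibition was calculated from mean spot diameters versus vehicle controls, 10 animals per dose.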
# Rattus norvegicus [16] = assay: Percent inhibition of PCA reaction in anesthetized rats at 47.6 mg/kg oral administration for 3 hr; format: functional; how it was run: as §3
# Rattus norvegicus [17] = assay: Percent inhibition of PCA reaction in anesthetized rats at 47.6 mg/kg oral administration for 6 hr; format: functional; how it was run: as §3
# Rattus norvegicus [18] = assay: Percent inhibition of PCA reaction in anesthetized rats after 11.7 mg/kg intraduodenal administration for 15 min; format: functional; settings: 0.25 h; how it was run: as §3
# Rattus norvegicus [19] = assay: Percent inhibition of PCA reaction in anesthetized rats at 47.6 mg/kg oral administration for 15 min; format: functional; settings: 0.25 h; how it was run: as §3
# Rattus norvegicus [20] = assay: Percent inhibition of PCA reaction in anesthetized rats at 11.7 mg/kg intraduodenal administration for 3 hr
# Rattus norvegicus [21] = assay: Antiallergic activity by passive cutaneous anaphylaxis test in ovalbumin sensitized male Harlan-Sprague-Dawley rats administered orally; format: functional; settings: po; how it was run: as §2
# Rattus norvegicus [22] = assay: Antiallergic activity by passive cutaneous anaphylaxis test in ovalbumin sensitized male Harlan-Sprague-Dawley rats at 25 mg/kg oral dose (inactive); format: functional, organism-based; set-up: dose 25 mg/kg; how it was run: as §2
# Rattus norvegicus [23] = assay: Antiallergic activity by passive cutaneous anaphylaxis test in ovalbumin sensitized male Harlan-Sprague-Dawley rats administered perorally; format: functional; settings: po; how it was run: as §2
smiles,measurement,setting,value
C[C@H]1N=C2N(Cc3ccc(Cl)cc3)c3[nH]cnc3C(=O)N2[C@H]1C,IC50,Cavia porcellus [1],0.7 µg/mL
same,ED50,Rattus norvegicus [2],3 mg/kg
same,ED50,Rattus norvegicus [3],1.7 mg/kg
same,ED50,Rattus norvegicus [4],28.5 mg/kg
CC(C)CN1C2=NCCN2C(=O)c2[nH]c(C(C)C)nc21,IC50,Cavia porcellus [1],11.5 µg/mL
same,ED50,Rattus norvegicus [2],9.5 mg/kg
same,ED50,Rattus norvegicus [4],15.3 mg/kg
S=C1c2[nH]cnc2N(Cc2ccc(Cl)cc2)C2=NCCN12,IC50,Cavia porcellus [1],5.1 µg/mL
same,ED50,Rattus norvegicus [5],> 30 mg/kg
CC1CN2C(=O)c3c(ncn3C)N(Cc3ccc(Cl)cc3)C2=N1 (stereo not drawn),IC50,Cavia porcellus [1],2.3 µg/mL
same,ED50,Rattus norvegicus [2],1.1 mg/kg
same,ED50,Rattus norvegicus [3],3.4 mg/kg
same,ED50,Rattus norvegicus [4],28.9 mg/kg
CC(C)CN1C2=NCCN2C(=O)c2[nH]cnc21,IC50,Cavia porcellus [1],6.3 µg/mL
same,ED50,Rattus norvegicus [6],> 25 mg/kg
CCCCn1cnc2c1C(=O)N1CCN=C1N2Cc1ccc(Cl)cc1,IC50,Cavia porcellus [1],15.5 µg/mL
same,ED50,Rattus norvegicus [5],> 10 mg/kg
O=C([O-])c1cc(=O)c2c(OCC(O)COc3cccc4oc(C(=O)[O-])cc(=O)c34)cccc2o1.[Na+].[Na+] [CROMOLYN SODIUM],ED50,Rattus norvegicus [7],0.29 mg/kg
same,IC50,Rattus norvegicus [8],8 µM
CCc1nc2c([nH]1)N(CC(C)C)C1=NCCN1C2=O,IC50,Cavia porcellus [1],16.7 µg/mL
Cc1nc2c(n1C)C(=O)N1CC(C)N=C1N2Cc1ccc(Cl)cc1 (stereo not drawn),IC50,Cavia porcellus [1],7.9 µg/mL
same,ED50,Rattus norvegicus [2],7.5 mg/kg
same,ED50,Rattus norvegicus [3],14.2 mg/kg
same,ED50,Rattus norvegicus [4],38.7 mg/kg
O=C1c2[nH]cnc2N(Cc2ccc(Cl)cc2)C2=NCCN12,IC50,Cavia porcellus [1],14 µg/mL
same,ED50,Rattus norvegicus [9],8.4 mg/kg
same,ED50,Rattus norvegicus [7],2.4 mg/kg
same,ED50,Rattus norvegicus [3],0.9 mg/kg
same,IC50,Rattus norvegicus [10],490 µM
same,inhibition in vivo at 33 mg/kg,Rattus norvegicus [11],11.5%
Cc1nc2c(n1C)C(=O)N1CCN=C1N2Cc1ccc(Cl)cc1,IC50,Cavia porcellus [1],8.4 µg/mL
Cn1c(Br)nc2c1C(=O)N1CCN=C1N2Cc1ccc(Cl)cc1,IC50,Cavia porcellus [12],3.9 µg/mL
same,ED50,Rattus norvegicus [13],inactive
Cn1c(=O)c2nc[nH]c2n(C)c1=O.O [THEOPHYLLINE],IC50,Cavia porcellus [12],18.5 µg/mL
same,Ki,[14],1150 µM
same,ED50,Rattus norvegicus [9],11.7 mg/kg
same,ED50,Rattus norvegicus [7],> 7.9 mg/kg
same,inhibition in vivo at 47.6 mg/kg,Rattus norvegicus [15],0%
same,inhibition in vivo at 47.6 mg/kg,Rattus norvegicus [16],52.5%
same,inhibition in vivo at 47.6 mg/kg,Rattus norvegicus [17],13%
same,inhibition in vivo at 11.7 mg/kg,Rattus norvegicus [18],42.4%
same,inhibition in vivo at 47.6 mg/kg,Rattus norvegicus [19],51.9%
same,IC50,Rattus norvegicus [10],2500 µM
same,inhibition in vivo at 11.7 mg/kg,Rattus norvegicus [20],25.1%
O=C1c2[nH]cnc2N(Cc2cccc(Cl)c2)C2=NCCN12,IC50,Cavia porcellus [1],12.5 µg/mL
CC1(C)CN2C(=O)c3[nH]cnc3N(Cc3ccc(Cl)cc3)C2=N1,IC50,Cavia porcellus [1],14.3 µg/mL
same,ED50,Rattus norvegicus [3],3 mg/kg
same,ED50,Rattus norvegicus [21],35.3 mg/kg
O=C1c2[nH]cnc2N(Cc2ccccc2Cl)C2=NCCN12,IC50,Cavia porcellus [1],49 µg/mL
O=C1c2nc[nH]c2N(CC2CCCCC2)C2=NCCN12,IC50,Cavia porcellus [12],10 µg/mL
same,ED50,Rattus norvegicus [22],inactive
CSc1nc2c([nH]1)N(Cc1ccc(Cl)cc1)C1=NCCN1C2=O,IC50,Cavia porcellus [12],13.7 µg/mL
same,ED50,Rattus norvegicus [2],> 30 mg/kg
O=C1c2[nH]cnc2N(Cc2ccc(Cl)c(Cl)c2)C2=NCCN12,IC50,Cavia porcellus [1],12.5 µg/mL
CC(C)CN1C2=NC(C)CN2C(=O)c2[nH]cnc21 (stereo not drawn),IC50,Cavia porcellus [1],14 µg/mL
same,ED50,Rattus norvegicus [23],> 30 mg/kg
O=C1c2nc[nH]c2N(Cc2ccccc2)C2=NCCN12,IC50,Cavia porcellus [1],22.5 µg/mL
same,ED50,Rattus norvegicus [22],inactive

# From ChEMBL document CHEMBL1121553, “Substituted 6,7-dihydroimidazo[1,2-a]purin-9(4H)-ones” (J Med Chem, 1980)
